HSP90 refold inh – inhibitors of HSP90 luciferase refolding in rabbit reticulocyte lysate | luciferase refolding luminescence, 3 h | inhibition, % at 5.6 µM | 290,000 compounds, 0.91% hits | AID 1789;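 active means inhibition above the screen-wide mean plus 3 SD, computed separately per campaign, cut at about 16% in these data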;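 further: 0% = DMSO wells and 100% = 60 µM geldanamycin wells; inhibitors lower the luminescence because luciferase stays unfolded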
HSF1 inh – HSF1 inhibition | NIH3T3-HGL HSE-luciferase, MG132-induced, luminescence 8 h; hits give low values | activity change, negative = inhibition, % at 7.5 µM (by protocol) | 300,000 compounds, 0.77% hits | AID 2098;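 active means more than half of replicate wells show activity change below -50%, luminescence cut by over half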;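 further: luciferase reports HSF-1 transcriptional activity via heat shock element; 0% = median of DMSO wells and -100% = zero luminescence signal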
FID counter – counter-screen for HCV NS3 helicase inhibitors: DNA intercalator displacement; 290,000 compounds, 0.17% hits; DNA fluorescent intercalator displacement, fluorescence; AID 1845; inhibition, % at 7.9 µM; in the data active means inhibition above about 37%;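 further: 0% = vehicle and 100% = reference compound; higher means more ethidium bromide displaced from hairpin DNA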
HSF-1 act – increases HSF-1 driven luciferase reporter signal; activation, % at 9 µM; NIH3T3-HGL HSF-1 luciferase reporter, MG132, 8 h; 100% = twice DMSO control signal; 300,000 compounds, 1.7% hits;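 active means mean replicate activation of at least 50% with a set share of replicates each reaching 50%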;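 further: 0% = median of the neutral control wells and 100% = twice that signal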
HCV NS3 hel inh – HCV NS3 helicase inhibition | NS3 helicase DNA unwinding, Cy5 molecular beacon fluorescence | inhibition, % at 10.9 µM | 290,000 compounds, 0.56% hits;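 active means inhibition above the mean of all tested compounds plus 3 SD, set per campaign, cut at about 35% in these data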;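 further: 0% = DMSO wells and 100% = thioflavine S control wells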
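Test system: hepatitis C virus NS3 helicase domain fragment enzyme. Also added: annealed dual-labelled DNA beacon duplex, ATP-started. Timing: 60 min unwinding reaction at 25 °C after ATP addition. Technique: Cy5 fluorescence. Measure: % inhibition of unwinding.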
core dimer inh – HCV core protein dimerization inhibition; TR-FRET GST/Flag-core106 dimerization, 1536-well; inhibition, % at 5 µM; 300,000 compounds, 0.33% hits; AID 1899;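 active means inhibition above the mean of all tested compounds plus 3 SD, set per screening campaign, cut at about 45% in these data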
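System – GST-tagged and Flag-tagged HCV core protein residues 1-106 · Repeats – one well for each compound · Technique – TR-FRET 671 and 617 nm emission · Doses – one concentration, 5 µM, in 0.5% DMSO · Times – 4 h, 22.5 °C incubation · Also added – Eu donor and XL665 acceptor anti-tag antibodies · Measure – percent inhibition of core106 dimerization signal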
* = called active by the depositor; . = no result shown. A selection: hits, their analogues and other compounds. The true share with any hit is near 3.9%.

SMILES	HSP90 refold inh	HSF1 inh	FID counter	HSF-1 act	HCV NS3 hel inh	core dimer inh
O=C(NCc1cc(Br)cc(Br)c1OC(=O)c1ccccc1[N+](=O)[O-])c1ccccc1	1	2	3	-3	-9	17
Cc1ccc(NC(=O)n2ncc3c(C)cccc32)cc1F	1	31	2	61*	-11	-5
NS(=O)(=O)c1ccc(N/C=C\C(=O)c2ccc(F)cc2)cc1	0	27	-3	74*	0	2
O=C(OCc1nnc(-c2ccccc2)o1)c1ccccc1	-5	4	-14	14	1	-1
Cc1cc(C(=O)N/N=C2\CC(=O)c3ccccc32)c(C)n1-c1ccc(F)cc1	3	-2	-21	0	21	71*
Cc1ccc(CNC(=O)CSc2c3c(nc4cc(Cl)ccc24)CCCC3)o1	2	44	-6	65*	15	34
COc1ccc(OC)c(C2C(C(=O)Nc3nc4ccccc4s3)=C(C)NC3=C2C(=O)CCC3)c1 (centres undefined)	3	38	-7	75*	-4	6
Cc1nc(C(C)NC(=O)CCc2nnc(CCCc3ccccc3)o2)c(C)s1 (centres undefined)	-3	19	-31	39	0	-2
CC(=O)c1ccc(S(=O)(=O)Nc2ccc(-c3ccc4nnc(C)n4n3)cc2)cc1	0	15	-12	26	3	58*
CSc1ncccc1C(=O)OCC(=O)c1ccccc1	0	17	-9	12	-6	-2
O=C(Nc1ccc(N2CCOCC2)cc1)c1cc(-c2ccncc2)nc2ccccc12	0	-52*	-28	-63	-8	3
O=C(NNC(=O)c1cc(-c2ccc(Cl)c(Cl)c2)nc2ccccc12)Nc1ccccc1	3	43	-1	56*	-7	10
Cc1ccccc1Nc1nnc(SCc2cc([N+](=O)[O-])cc3c2OCOC3)s1	0	30	-12	56*	-5	9
CCn1c(-c2ccc(F)cc2)cnc1SCC(=O)N1CCc2ccccc21	-3	41	-25	70*	-6	7
Cc1ccccc1CN1CCN(C(=O)c2ccc(F)cc2)CC1	2	-63*	-16	-70	2	.
CC(C)Cn1c(N)c(C(=O)COC(=O)c2cc(-c3ccco3)nc3ccccc23)c(=O)n(C)c1=O	4	0	-30	-21	16	54*
COCCCN(C(=O)Cc1csc(-c2cccc(Cl)c2)n1)c1c(N)n(Cc2ccccc2)c(=O)[nH]c1=O	.	2	.	10	.	2
COc1ccc(/C(=N/Nc2ncnc3ccccc23)C(=O)O)cc1	4	21	-10	6	-21	-18
Oc1c(CN2CCCCC2)cc(Br)c2cccnc12	7	-60*	2	-58	2	-9
NC(=O)CSc1nc2c(sc3ccccc32)c(=O)n1CCCC(=O)NCC1CCCO1 (centres undefined)	-2	6	-9	2	0	2
O=C(O)c1ccccc1C(=O)Nc1ccccc1	-2	4	3	-13	0	-2
CCOC(=O)c1sc(NC(=O)c2ccc(OC(C)=O)cc2)nc1C	6	.	-1	.	13	18
CCOc1ccc2nc(NC(=O)C3CCCN(S(=O)(=O)c4cccs4)C3)sc2c1 (centres undefined)	1	-2	-13	18	-27	12
C/C(=N\NC(=O)c1c(C)nc2ccccn12)c1ccc(N2CCOCC2)cc1	-3	-1	-3	8	5	-6
CCOC(=O)c1cnn(-c2nc(SC)nc3sc4c(c23)CCC4)c1N	-3	-4	0	15	6	80*
SMILES	HSP90 refold inh	HSF1 inh	FID counter	HSF-1 act	HCV NS3 hel inh	core dimer inh
O=C(Cc1cccs1)NCc1ccccc1Br	1	26	-15	94*	19	-2
COc1ccc(/C=C/C(=O)c2cccc(-n3cnnn3)c2)cc1O	5	27	-3	57*	14	-1
COCc1cc(CN2CCN(CCc3ccccc3)C(CCO)C2)ccc1OC (centres undefined)	2	155	-1	190*	-15	-6
O=C(Cn1ncn2c(cc3ccccc32)c1=O)NCc1ccco1	2	-2	-8	6	7	20
COCCNC(=O)c1ccc(-n2c(SCc3ccncc3)nc3ccccc3c2=O)cc1	2	-5	-27	10	3	11
Cc1cc(=O)[nH]c(NCc2ccccc2)n1	16*	10	-4	33	24	-9
CCNC(=O)O/N=C(\C)c1sc(-c2ccc(Cl)cc2)nc1C	1	34	-22	60*	3	6
CC(C)(C)c1ccc(OCC(=O)N2CCCCCC2)c(Br)c1	4	37	-33	69*	3	8
CCOc1ccc(NC(=S)Nc2ccc3nsnc3c2)cc1	11	8	-4	8	-5	-49
C=C(C)CNC(=O)CCc1nnc(Cc2cccc(C(F)(F)F)c2)o1	-2	.	-8	.	-2	-12
COc1ccc(CCN(CC(=O)NC(C)(C)C)C(=O)Cn2nnc(-c3ccc(C)o3)n2)cc1OC	-1	.	-30	.	9	-2
C=C1C(=O)O[C@@H]2C[C@@H](C)[C@@H]3C=CC(=O)[C@@]3(C)[C@@H](OC(C)=O)[C@H]12	.	-86*	.	-87	.	0
Nc1ccc2nc(N3CCOCC3)sc2c1	1	-2	0	2	-6	-7
C=CCn1c(COc2ccc(CC)cc2)nnc1SC/C(O)=C(\C#N)c1nc2ccccc2[nH]1	4	33	-12	80*	1	70*
COc1cccc(-c2nn(C)c3sc(C(=O)Nc4ccc5c(c4)OCCO5)cc23)c1	2	34	7	55*	-9	6
Clc1ccc(-c2ccc(CNCC3CCCO3)o2)cc1 (centres undefined)	1	62	11	79*	-7	1
CCOC(=O)CSc1ccc2nnc(-c3cccs3)n2n1	-1	-2	-10	13	3	-1
CCCOc1ccc(-c2cn3ccccc3n2)cc1[N+](=O)[O-]	-1	26	-2	30	2	6
O=[N+]([O-])c1ccc2nc(-c3ccccc3)oc2c1	2	24	2	62*	16	-1

Screening results as filed in PubChem.
